From ChEMBL document CHEMBL1140947, “Enantioselectivity in cardioprotection induced by (S)- (-)-2,2-dimethyl-N-(4'-acetamido-benzyl)-4-spiromorpholone-chromane” (2009)

Experiments:
Type in all cases: functional, Heart
Conditions in all cases: route intraperitoneal
[1] = tested on: Rattus norvegicus; experiment: Cardioprotective effect in Langendorff perfused Wistar rat hearts assessed as ratio for ischemic injured area to total area at 40 mg/kg, ip
Procedure, shortened: (§1)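 Rats pretreated intraperitoneally (test agents 40 mg/kg; reference agents 40 or 1 mg/kg); hearts isolated and Langendorff-perfused through an ischemia-reperfusion cycle. Rate-pressure product at 120 min reperfusion expressed as % of the last preischemic minute. After reperfusion, TTC staining of left ventricle (necrotic white/pale pink, healthy red); injured area given as % of total area. Mean ± SE, n = 4-6 experiments.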

[2] = tested on: Rattus norvegicus; experiment: Cardioprotective effect in Langendorff perfused Wistar rat hearts assessed as ischemic damage measured by rate-pressure product-120 at 40 mg/kg, ip; procedure, shortened: as §1
[3] = tested on: Rattus norvegicus; experiment: Cardioprotective effect in Langendorff perfused Wistar rat hearts assessed as ratio for ischemic injured area to total area at 1 mg/kg, ip; procedure, shortened: as §1
[4] = tested on: Rattus norvegicus; experiment: Cardioprotective effect in Langendorff perfused Wistar rat hearts assessed as ischemic damage measured by rate-pressure product-120 at 1 mg/kg, ip; procedure, shortened: as §1

CC(=O)Nc1ccc(CN2C[C@]3(CC(C)(C)Oc4ccccc43)OCC2=O)cc1
Activity [1]: 35%
Activity [2]: 27%

CC1=Nc2ccc(Cl)cc2S(=O)(=O)N1 [DIAZOXIDE]
Activity [1]: 25%
Activity [2]: 45%

CC(=O)Nc1ccc(CN2C[C@@]3(CC(C)(C)Oc4ccccc43)OCC2=O)cc1
Activity [1]: 16%
Activity [2]: 64%

CC1(C)Oc2ccc(C#N)cc2C(N2CCCC2=O)C1O (stereo not given) [CROMAKALIM]
Activity [3]: 23%
Activity [4]: 86%

CC(=O)Nc1ccc(CN2CC3(CC(C)(C)Oc4ccccc43)OCC2=O)cc1 (racemic)
Activity [1]: 22%
Activity [2]: 59%
